Source: PMC6688905 (Journal of medicinal chemistry, 2018)
“Also recorded” adds a separate entry of the source. Each block holds one compound with its values, some of them ahead of it.

Columns and labels:
[1] = NMR-based reactivity of electrophile toward Nα-acetyl lysine; format: physicochemical; conditions: 100 mM phosphate buffer pH 7.4, ten-fold excess of N^α-acetyl lysine, 25 °C
PI3Kα (p110α/p85α) = PI3Kα (p110α/p85α) (Homo sapiens, UniProt P42336); assay: MS timecourse for covalent modification of PI3K; conditions: 4 μM neolymphostin A with 2 μM PI3Kα
[2] = biological target: T1, Polo-like kinase 4 (PLK4) (Homo sapiens, UniProt O00444); assay: KINOMEscan kinase selectivity panel; format: binding; conditions: 1 μM
T1 sequence (O00444 1-970): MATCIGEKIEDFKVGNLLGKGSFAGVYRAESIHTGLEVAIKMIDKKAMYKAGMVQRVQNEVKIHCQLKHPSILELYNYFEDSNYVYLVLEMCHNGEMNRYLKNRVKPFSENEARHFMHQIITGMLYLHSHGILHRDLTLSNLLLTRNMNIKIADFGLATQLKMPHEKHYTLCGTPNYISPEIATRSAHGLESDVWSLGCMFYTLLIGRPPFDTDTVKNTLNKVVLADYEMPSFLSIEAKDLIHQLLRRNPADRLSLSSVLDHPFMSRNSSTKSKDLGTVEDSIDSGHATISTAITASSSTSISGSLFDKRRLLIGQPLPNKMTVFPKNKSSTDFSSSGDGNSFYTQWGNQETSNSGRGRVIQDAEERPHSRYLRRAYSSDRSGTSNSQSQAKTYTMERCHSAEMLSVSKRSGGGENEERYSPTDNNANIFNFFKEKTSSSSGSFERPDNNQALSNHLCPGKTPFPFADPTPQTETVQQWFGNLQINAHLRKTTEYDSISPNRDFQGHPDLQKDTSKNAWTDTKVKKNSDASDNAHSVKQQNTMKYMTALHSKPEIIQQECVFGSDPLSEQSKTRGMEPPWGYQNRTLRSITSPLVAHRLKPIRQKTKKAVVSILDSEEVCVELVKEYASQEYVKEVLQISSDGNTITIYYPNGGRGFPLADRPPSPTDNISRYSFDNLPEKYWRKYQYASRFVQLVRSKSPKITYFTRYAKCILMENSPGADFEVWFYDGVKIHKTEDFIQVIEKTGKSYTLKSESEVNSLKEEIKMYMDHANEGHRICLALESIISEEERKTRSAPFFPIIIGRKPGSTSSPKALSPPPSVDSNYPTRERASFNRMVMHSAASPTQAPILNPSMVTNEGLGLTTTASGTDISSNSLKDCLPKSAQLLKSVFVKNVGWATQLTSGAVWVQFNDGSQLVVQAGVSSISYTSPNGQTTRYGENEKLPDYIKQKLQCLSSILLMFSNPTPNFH

[3] = biological target: c-Jun N-terminal kinase 2 (JNK2) (Homo sapiens, UniProt P45984); assay: KINOMEscan kinase selectivity panel; format: binding; conditions: 1 μM
PI3Kα = PI3Kα (Homo sapiens, UniProt P42336); assay: KINOMEscan kinase selectivity panel; format: binding; conditions: 1 μM
[4] = biological target: c-Jun N-terminal kinase 3 (JNK3) (Homo sapiens, UniProt P53779); assay: KINOMEscan kinase selectivity panel; format: binding; conditions: 1 μM
[5] = biological target: c-Jun N-terminal kinase 1 (JNK1) (Homo sapiens, UniProt P45983); assay: KINOMEscan kinase selectivity panel; format: binding; conditions: 1 μM
[6] = system: National Cancer Institute 60-cell line panel; assay: NCI 60-cell line anticancer screen; format: cell-based; conditions: read-out: GI50 values
Summary of the method: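 Cancer cell lines covering leukemia, non-small cell lung, colon, CNS, melanoma, ovarian, renal, prostate and breast were tested with 5-point dose-response curves, top concentration 50 μM. GI50, TGI and LC50 were calculated from the curves.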

aurora kinase B (AURKB) = aurora kinase B (AURKB) (Homo sapiens, UniProt Q96GD4); assay: KINOMEscan kinase selectivity panel; format: binding; conditions: 1 μM
[7] = system: EGFR and ERK1/2 phosphorylation in EGF-stimulated HeLa cells; assay: PI3K inhibition in live cells, Western blot of EGFR and ERK1/2 phosphorylation; format: cell-based; conditions: serum-starved HeLa cells, 10 min pretreatment, EGF stimulation
Summary of the method: (§1)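 HeLa cells were serum-starved overnight, then pretreated 10 min with test compound at the indicated concentrations and stimulated with 10 ng mL−1 EGF for 5 min. Cells were lysed in boiling SDS sample buffer and protein was quantified at 660 nm. Equal protein was run on SDS-PAGE, Western-blotted with ECL detection, and probed for AKT, pAKT Ser473/Thr308, ERK1/2, pERK1/2 Thr202/Tyr204, EGFR, pEGFR Tyr1068 and GAPDH.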

[8] = system: AKT phosphorylation (Ser473, Thr308) in EGF-stimulated HeLa cells; assay: PI3K inhibition in live cells, Western blot of AKT phosphorylation; format: cell-based; conditions: serum-starved HeLa cells, 10 min pretreatment, EGF stimulation
Summary of the method: as §1

aurora kinase A (AURKA) = biological target: T2, aurora kinase A (AURKA) (Homo sapiens, UniProt O14965); assay: KINOMEscan kinase selectivity panel; format: binding; conditions: 1 μM
T2 sequence (O14965 1-403): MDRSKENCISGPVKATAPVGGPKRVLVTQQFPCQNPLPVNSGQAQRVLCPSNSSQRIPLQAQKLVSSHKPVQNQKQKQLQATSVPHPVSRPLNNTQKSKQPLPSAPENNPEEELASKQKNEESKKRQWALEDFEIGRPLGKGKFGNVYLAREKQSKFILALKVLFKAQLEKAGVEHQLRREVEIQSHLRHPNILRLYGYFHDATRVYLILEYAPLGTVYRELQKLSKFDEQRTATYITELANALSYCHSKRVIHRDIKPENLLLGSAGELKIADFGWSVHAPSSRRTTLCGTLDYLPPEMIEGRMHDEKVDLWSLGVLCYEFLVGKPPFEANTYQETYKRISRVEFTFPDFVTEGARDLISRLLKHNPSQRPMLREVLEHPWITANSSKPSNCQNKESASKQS

[9] = behaviour in buffer at higher concentrations; format: physicochemical

Sequence of c-Jun N-terminal kinase 1 (JNK1) (P45983 whole entry): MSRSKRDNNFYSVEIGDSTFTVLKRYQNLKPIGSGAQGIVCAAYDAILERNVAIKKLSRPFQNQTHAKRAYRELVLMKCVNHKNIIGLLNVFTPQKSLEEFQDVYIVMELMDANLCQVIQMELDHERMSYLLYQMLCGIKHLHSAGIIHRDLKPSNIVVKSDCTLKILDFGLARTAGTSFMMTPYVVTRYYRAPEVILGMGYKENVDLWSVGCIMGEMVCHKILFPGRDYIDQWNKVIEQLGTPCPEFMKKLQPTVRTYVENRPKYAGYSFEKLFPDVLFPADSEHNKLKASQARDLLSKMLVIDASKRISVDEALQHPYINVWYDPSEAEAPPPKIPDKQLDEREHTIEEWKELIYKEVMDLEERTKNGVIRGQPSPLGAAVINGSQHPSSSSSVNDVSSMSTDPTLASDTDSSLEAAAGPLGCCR
Sequence of c-Jun N-terminal kinase 3 (JNK3) (P53779 whole entry): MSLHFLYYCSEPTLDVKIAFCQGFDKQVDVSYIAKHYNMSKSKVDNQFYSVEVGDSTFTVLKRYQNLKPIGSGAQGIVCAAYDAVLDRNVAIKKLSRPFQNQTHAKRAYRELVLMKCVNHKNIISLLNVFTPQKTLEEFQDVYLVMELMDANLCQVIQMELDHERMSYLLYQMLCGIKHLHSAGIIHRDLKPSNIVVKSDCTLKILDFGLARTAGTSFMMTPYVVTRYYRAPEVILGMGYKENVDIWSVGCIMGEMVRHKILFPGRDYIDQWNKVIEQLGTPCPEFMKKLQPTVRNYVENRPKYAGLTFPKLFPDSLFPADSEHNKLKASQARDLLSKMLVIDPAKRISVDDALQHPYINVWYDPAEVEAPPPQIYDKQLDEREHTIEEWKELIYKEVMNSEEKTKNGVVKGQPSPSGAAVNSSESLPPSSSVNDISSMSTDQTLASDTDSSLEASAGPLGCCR
Sequence of c-Jun N-terminal kinase 2 (JNK2) (P45984 whole entry): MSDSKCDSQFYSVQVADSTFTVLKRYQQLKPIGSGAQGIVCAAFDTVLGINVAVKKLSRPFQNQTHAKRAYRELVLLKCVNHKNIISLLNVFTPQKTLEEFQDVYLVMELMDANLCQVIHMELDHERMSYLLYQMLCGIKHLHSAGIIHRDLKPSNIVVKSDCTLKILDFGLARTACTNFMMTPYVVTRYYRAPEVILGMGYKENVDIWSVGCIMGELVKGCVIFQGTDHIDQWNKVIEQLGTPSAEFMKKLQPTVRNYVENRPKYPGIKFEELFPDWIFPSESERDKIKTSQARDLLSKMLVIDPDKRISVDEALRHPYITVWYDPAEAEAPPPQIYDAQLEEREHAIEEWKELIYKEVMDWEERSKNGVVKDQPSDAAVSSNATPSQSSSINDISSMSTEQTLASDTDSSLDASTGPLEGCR
Sequence of aurora kinase B (AURKB) (Q96GD4 whole entry): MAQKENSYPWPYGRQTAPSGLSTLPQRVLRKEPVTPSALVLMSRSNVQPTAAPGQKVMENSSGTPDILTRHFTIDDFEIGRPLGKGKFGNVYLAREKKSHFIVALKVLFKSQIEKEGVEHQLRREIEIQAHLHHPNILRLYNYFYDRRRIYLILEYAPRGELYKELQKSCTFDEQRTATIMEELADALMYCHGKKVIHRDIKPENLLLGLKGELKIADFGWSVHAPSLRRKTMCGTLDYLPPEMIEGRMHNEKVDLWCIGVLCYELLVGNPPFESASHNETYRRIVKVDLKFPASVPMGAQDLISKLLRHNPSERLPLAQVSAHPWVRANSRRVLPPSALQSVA
Sequence of PI3Kα (P42336 whole entry): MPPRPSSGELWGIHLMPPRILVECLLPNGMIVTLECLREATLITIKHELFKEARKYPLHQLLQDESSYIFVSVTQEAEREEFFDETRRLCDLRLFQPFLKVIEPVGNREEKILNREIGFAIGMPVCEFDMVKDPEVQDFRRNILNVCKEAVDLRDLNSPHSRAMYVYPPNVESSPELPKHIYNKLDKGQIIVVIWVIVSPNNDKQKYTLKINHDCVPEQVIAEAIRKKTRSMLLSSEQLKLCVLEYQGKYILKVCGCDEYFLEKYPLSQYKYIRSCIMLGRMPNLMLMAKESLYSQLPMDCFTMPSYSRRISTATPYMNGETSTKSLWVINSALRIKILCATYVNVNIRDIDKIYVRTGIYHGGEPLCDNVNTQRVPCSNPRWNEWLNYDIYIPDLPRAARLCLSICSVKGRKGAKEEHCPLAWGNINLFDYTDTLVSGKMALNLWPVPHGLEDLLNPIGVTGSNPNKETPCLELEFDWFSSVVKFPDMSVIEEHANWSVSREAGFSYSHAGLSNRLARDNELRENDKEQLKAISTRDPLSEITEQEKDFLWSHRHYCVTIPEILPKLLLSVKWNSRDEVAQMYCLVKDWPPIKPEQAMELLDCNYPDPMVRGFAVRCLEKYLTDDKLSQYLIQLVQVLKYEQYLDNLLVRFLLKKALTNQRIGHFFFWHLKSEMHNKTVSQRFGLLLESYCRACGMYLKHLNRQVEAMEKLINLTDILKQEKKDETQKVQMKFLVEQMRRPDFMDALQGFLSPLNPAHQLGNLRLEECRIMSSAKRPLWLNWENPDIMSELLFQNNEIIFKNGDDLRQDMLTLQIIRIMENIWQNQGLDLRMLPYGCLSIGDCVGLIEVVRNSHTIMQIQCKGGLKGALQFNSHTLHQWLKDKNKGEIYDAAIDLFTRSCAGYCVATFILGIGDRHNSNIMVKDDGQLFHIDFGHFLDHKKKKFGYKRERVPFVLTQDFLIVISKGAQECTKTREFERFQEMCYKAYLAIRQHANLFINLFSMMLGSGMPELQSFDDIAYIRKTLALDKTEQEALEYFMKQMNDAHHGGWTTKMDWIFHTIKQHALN
Sequence of PI3Kα (p110α/p85α) (P42336 whole entry, species assumed): as the sequence (P42336 whole entry) above
Sequence of PI3Kα (p110α/p85α) (P27986 whole entry partner, species assumed): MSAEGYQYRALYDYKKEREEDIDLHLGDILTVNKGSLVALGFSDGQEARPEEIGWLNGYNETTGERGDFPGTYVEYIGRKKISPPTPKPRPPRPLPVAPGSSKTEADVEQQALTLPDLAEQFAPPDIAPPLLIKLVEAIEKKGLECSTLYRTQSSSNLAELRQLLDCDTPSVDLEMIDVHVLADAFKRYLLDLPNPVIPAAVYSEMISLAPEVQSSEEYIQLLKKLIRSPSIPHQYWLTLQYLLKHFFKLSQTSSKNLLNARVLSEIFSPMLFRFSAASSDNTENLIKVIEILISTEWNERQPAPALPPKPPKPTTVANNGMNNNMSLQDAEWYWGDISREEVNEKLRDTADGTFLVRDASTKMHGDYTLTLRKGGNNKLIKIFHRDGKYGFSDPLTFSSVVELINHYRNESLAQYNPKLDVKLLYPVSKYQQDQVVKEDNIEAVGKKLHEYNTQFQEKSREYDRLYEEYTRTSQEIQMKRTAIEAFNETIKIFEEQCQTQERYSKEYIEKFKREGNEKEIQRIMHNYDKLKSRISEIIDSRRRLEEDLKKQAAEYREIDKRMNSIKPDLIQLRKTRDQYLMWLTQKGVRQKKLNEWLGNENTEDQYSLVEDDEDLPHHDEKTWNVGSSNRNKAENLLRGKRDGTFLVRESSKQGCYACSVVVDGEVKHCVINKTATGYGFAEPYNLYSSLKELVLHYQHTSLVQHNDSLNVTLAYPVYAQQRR

SMILES: CO/C=C/C(=O)c1ccccn1 [compound 6, (E)-3-methoxy-1-(pyridin-2-yl)prop-2-en-1-one]
reaction with N^α-acetyl lysine [1]: no reaction was observed

time to complete covalent modification of the kinase (PI3Kα (p110α/p85α)): ≤ 2 min
% vs. control [2]: 0.95%
% vs. control [3]: 0.15%
% vs. control (PI3Kα): 0%
% vs. control [4]: 0.2%
% vs. control [5]: 0.25%
% vs. control (aurora kinase B (AURKB)): 1.9%
% vs. control (aurora kinase A (AURKA)): 1.5%
SMILES: CO/C=C/C(=O)c1cc2c3c(c(N)cc(NC(=O)C(C)C)c3n1)N=C2 [neolymphostin, neolymphostin A]
GI50 [6]: 6 to 840 nM
effect on EGFR or ERK1/2 phosphorylation [7]: did not affect phosphorylation of EGFR or ERK1/2; also recorded: no apparent effect
effect on AKT phosphorylation [8]: blocked phosphorylation of AKT at S473 and T308
solubility behaviour [9]: appears to aggregate and “crash out” of solution at higher concentrations in buffer

SMILES: CC(C)C(=O)Nc1cc(N)c2c3c(cc(C(=O)CCO)nc13)C=N2 [neolymphostinol]
effect on AKT phosphorylation [8]: largely unaffected

SMILES: COC[C@H]1OC(=O)c2coc3c2[C@@]1(C)C1=C(C3=O)[C@@H]2CCC(=O)[C@@]2(C)C[C@H]1OC(C)=O [wortmannin, reference compound]
effect on EGFR or ERK1/2 phosphorylation [7]: without affecting phosphorylation of EGFR or ERK1/2
effect on AKT phosphorylation [8]: blocked phosphorylation of AKT on Ser473 and Thr308
